Measured values from different studies.
Target: Phosphatidylinositol 4,5-bisphosphate 3-kinase catalytic subunit gamma isoform (PIK3CG, Homo sapiens, UniProt P48736)

SMILES | read-out | mode | method | tested at | quantity | result
CS(=O)(=O)Nc1cc(-c2ccc3ncnc(Nc4ccc(F)c(Cl)c4)c3c2)cnc1Cl | enzyme activity | inhibitor | FRET | 10 µM | inhibition | 90 to 100%
CC(C)CCn1c(SCC(=O)Nc2ccccc2C(F)(F)F)nc2nccnc2c1=O | enzyme activity | inhibitor | – | 10 µM | inhibition | < 20%
COc1cc(-c2cc(-c3ccc(N4CCNCC4)cc3)cnc2C)cc(OC)c1OC | enzyme activity | inhibitor | – | 0.1 µM | inhibition | 14%
CCc1ccccc1C(=O)Nc1n[nH]c2c(C)c(F)c(C3C(C#N)=C(C)N(C)C(C)=C3C#N)cc12 | cell-free assay | – | competition with immobilised ligand | 1 µM | remaining binding | 100%
Cc1cnc(NC2CCOCC2)nc1-n1cnc(C(=O)NC(CN)c2cc(F)cc(Cl)c2)c1 (stereo not drawn) | enzyme activity | inhibitor | radiometric | 1 µM | remaining activity | 100%
Cc1cc(-n2nc(Cc3cc(F)cc(C(F)(F)F)c3)nc2C)ccc1C(N)=O | cell-free assay | – | competition with immobilised ligand | 1 µM | remaining binding | 79%
CS(=O)(=O)Nc1cccc(-c2csc(NC(=O)CSc3nc4nccnc4c(=O)n3CCc3ccccc3)n2)c1 | enzyme activity | inhibitor | – | 10 µM | inhibition | 20%
CS(=O)(=O)c1cc(C2(NC(=O)c3cncc4c3cnn4-c3ccc(F)cc3)CC2)ccn1 | cell-free assay | – | competition with immobilised ligand | 1 µM | remaining binding | 82%
Nc1ncnc2occ(-c3ccc(NC(=O)Nc4cc(C(F)(F)F)ccc4F)cc3)c12 | cell-free assay | inhibitor | – | 20 µM | remaining signal | 54%
Cc1ccc(NC(=O)c2ccc(C)c(C(F)(F)F)c2)cc1C#Cc1nn(C2CCC(O)CC2)c2ncnc(N)c12 (stereo not drawn) | enzyme activity | inhibitor | – | 10 µM | remaining activity | 87%
O=S(=O)(Nc1cc(Sc2ncn[nH]2)c(O)c2ccccc12)c1ccc(-c2ccccc2)cc1 | enzyme activity | inhibitor | – | 1 µM | remaining activity | ≥ 75%
COc1cc(Cl)c(C(=O)N[C@@H](CN[C@H]2CC[C@@H](N)CC2)Cc2ccc(C#N)cc2)cc1-c1ccc(CN[C@H](C)c2ccc(C)cc2)o1 | enzyme activity | inhibitor | – | 1 µM | remaining activity | 102%
